Converted amounts (≈) assume the structure as drawn. Read-outs that look alike come from different tables or passages of the source. Where only a bound is given, the exact number is not on record here.

Usually MIC stands for the least concentration at which growth counts as inhibited.

For assay [1], the system named is S. aureus ATCC 33591 (Sa91). In words: MIC, microdilution with resazurin. The conditions noted are these: Staphylococcus aureus, ATCC33591, read-out: MIC Sa91. The class given is cell-based. Put shortly:
(§1)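 Compounds dissolved in DMSO at 2 mg/mL. Overnight blood-agar colonies were suspended in PBS to 0.5 McFarland, then diluted in Mueller Hinton broth to about 1x10^6 cfu/mL with resazurin (1:1000 of 0.1% w/v stock). Twofold DMSO dilutions were added 1:40, giving 50 to 0.4 μg/mL at 2.5% DMSO. Incubation was 35 °C for 16-20 h. Blue/non-turbid wells counted as inhibited, pink/turbid as grown.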
In general terms: Dilution methods test growth across graded concentrations, often in twofold steps.

The test system of assay [2] is S. aureus ATCC 33592 (Sa92). In words: MIC, microdilution with resazurin. The class given is cell-based. The following applies: Staphylococcus aureus, ATCC33592, read-out: MIC Sa92. The gist of the method: as §1
For assay [3], the system named is B. subtilis ATCC 6623 (Bs). The assay can be described thus: MIC, microdilution with resazurin. The class given is cell-based, Bacillus subtilis. The conditions noted are these: Bacillus subtilis, ATCC6623, read-out: MIC Bs.
Assay [4] deals with S. aureus ATCC 700699 (Sa99). In words: MIC, microdilution with resazurin. The class given is cell-based. The following applies: Staphylococcus aureus, ATCC700699, read-out: MIC Sa99. Put shortly: as §1
Assay [5] relates to tested Gram-positive bacterial strains. In words: MIC, text summary over tested Gram-positive strains. The class given is cell-based.
In assay [6] the test system is S. epidermidis 700296 (Se). In words: MIC, microdilution with resazurin. The conditions noted are these: Staphylococcus epidermidis, read-out: MIC Se. The class given is cell-based. The gist of the method:
as §1

For assay [7], the system named is A. baumannii ATCC 747 (Ab47). The assay can be described thus: MIC, microdilution with resazurin. The class given is cell-based, Acinetobacter baumannii. The conditions noted are these: Acinetobacter baumannii, ATCC747, read-out: MIC Ab47. The gist of the method:
as §1

In assay [8] the test system is S. aureus ATCC 25923 (Sa23). The assay can be described thus: MIC, microdilution with resazurin. The class given is cell-based. The following applies: Staphylococcus aureus, ATCC25923, read-out: MIC Sa23. The gist of the method:
as §1

Assay [9] has as its system A. baumannii ATCC 19606 (type strain, Ab06). The assay can be described thus: MIC and MBC. The following applies: Acinetobacter baumannii, ATCC19606, read-out: MIC Ab06. The class given is cell-based, Acinetobacter baumannii. The gist of the method: as §1
In assay [10] the test system is S. aureus BAA-2312 (Sa12). In words: MIC, microdilution with resazurin. The class given is cell-based. The conditions noted are these: Staphylococcus aureus, BAA2312, read-out: MIC Sa12. Put shortly:
as §1

Take `O=C(O)c1ccc(-n2cc(/C=N/N(Cc3ccccc3)c3ccccc3)c(-c3ccc4ccccc4c3)n2)cc1` [Compound 9]: the MIC was 1.56 µg/mL (≈ 2.99 µM) in assay [1]; 1.56 µg/mL (≈ 2.99 µM) in [2]; 25 µg/mL (≈ 47.8 µM) in assay [3]; 1.56 µg/mL (≈ 2.99 µM) in assay [4]; at least 1.56 µg/mL in assay [5] (read-out: MIC value as low as); 3.12 µg/mL (≈ 5.98 µM) in assay [6]. Besides, the MIC in assay [7] was above 50 µg/mL; in assay [8] it was 3.12 µg/mL (≈ 5.98 µM); in assay [9], above 50 µg/mL; in assay [10] it was 3.12 µg/mL (≈ 5.98 µM).

As to `O=C(O)c1ccc(-n2cc(/C=N/Nc3ccccc3)c(-c3ccc4ccccc4c3)n2)cc1` [Compound 6], the MIC was above 25 µg/mL in [1]; 12.5 µg/mL (≈ 28.9 µM) in assay [2]; 25 µg/mL (≈ 57.8 µM) in [3]; 12.5 µg/mL (≈ 28.9 µM) in [4]; 25 µg/mL (≈ 57.8 µM) in assay [5] (Staphylococcus aureus, read-out: MIC value against S. aureus strains); 25 µg/mL (≈ 57.8 µM) in [6]. Also, the MIC in assay [7] was above 50 µg/mL; in [8], 25 µg/mL (≈ 57.8 µM); in [9], above 50 µg/mL; in [10], 25 µg/mL (≈ 57.8 µM).

As for `O=C(O)c1ccc(-n2cc(/C=N/N3CCCCC3)c(-c3ccc4ccccc4c3)n2)cc1` [Compound 30], the MIC in assay [1] was above 25 µg/mL; in [2] it was 25 µg/mL (≈ 58.9 µM); in [3], 25 µg/mL (≈ 58.9 µM); in [4], 25 µg/mL (≈ 58.9 µM); in assay [6] it was above 25 µg/mL; in [7], above 50 µg/mL. In addition, the MIC was above 25 µg/mL in assay [8], above 50 µg/mL in assay [9] and above 50 µg/mL in assay [10]. Further, in assay [5], the “antimicrobial activity against the tested strains” value (“antimicrobial activity” for short) is listed as “failed to show any remarkable antimicrobial activity”.

`COC(=O)N/N=C/c1cn(-c2ccc(C(=O)O)cc2)nc1-c1ccc2ccccc2c1` [Compound 34]: the minimum inhibitory concentration (MIC) in assay [1], in assay [2], in [3], in assay [4], in assay [6] and in [7] was above 50 µg/mL each time. For the same molecule, the MIC in assay [8], in assay [9] and in [10] was above 50 µg/mL in each case. Besides, the “antimicrobial activity” value in assay [5] was “failed to show any remarkable antimicrobial activity”.

`CN(C)/N=C/c1cn(-c2ccc(C(=O)O)cc2)nc1-c1ccc2ccccc2c1` [Compound 29]: the MIC in [1] was above 50 µg/mL; in assay [2], above 25 µg/mL; in assay [3], above 25 µg/mL; in assay [4], 25 µg/mL (≈ 65 µM); in [6], above 25 µg/mL; in assay [7] it was above 50 µg/mL. For the same molecule, the minimal inhibitory concentration (MIC) is above 25 µg/mL in [8], above 50 µg/mL in [9] and above 50 µg/mL in assay [10]. For the same molecule, in assay [5], the “antimicrobial activity” value is listed as “did not show any activity”.

Turning to `O=C(O)c1ccc(-n2cc(/C=N/Nc3ccc([N+](=O)[O-])cc3)c(-c3ccc4ccccc4c3)n2)cc1` [Compound 27], the minimal inhibitory concentration (MIC) in assay [1], in assay [2], in assay [3], in assay [4], in [6] and in [7] was above 50 µg/mL in each case. Also, the MIC in assay [8], in assay [9] and in assay [10] was above 50 µg/mL each time. In addition, in [5], the “antimicrobial activity” value is listed as “eliminated the activity”.

On to `COc1ccc(N/N=C/c2cn(-c3ccc(C(=O)O)cc3)nc2-c2ccc3ccccc3c2)cc1` [Compound 13], for which the MIC in assay [1] was 25 µg/mL (≈ 54.1 µM); in assay [2] it was 25 µg/mL (≈ 54.1 µM); in [3] it was above 25 µg/mL; in assay [4] it was 12.5 µg/mL (≈ 27 µM); in assay [6], above 25 µg/mL; in assay [7], above 50 µg/mL. Besides, the MIC in [8] is above 25 µg/mL; in assay [9], above 50 µg/mL; in [10], above 25 µg/mL. Moreover, the “antimicrobial activity” value in assay [5] is on record as “reduced the potency drastically”.

On to `O=C(O)c1ccc(-n2cc(/C=N/NC3=NCCN3)c(-c3ccc4ccccc4c3)n2)cc1` [Compound 33], for which the MIC in assay [1], in assay [2], in [3], in assay [4], in assay [6] and in [7] was above 50 µg/mL throughout. Also, the minimum inhibitory concentration (MIC) in [8], in assay [9] and in assay [10] was above 50 µg/mL throughout. Moreover, the “antimicrobial activity” value in [5] is “failed to show any remarkable antimicrobial activity”.

For the molecule `CCc1ccccc1N/N=C/c1cn(-c2ccc(C(=O)O)cc2)nc1-c1ccc2ccccc2c1` [Compound 12], the MIC is 25 µg/mL (≈ 54.3 µM) in [1]; 12.5 µg/mL (≈ 27.1 µM) in assay [2]; 25 µg/mL (≈ 54.3 µM) in assay [3]; 12.5 µg/mL (≈ 27.1 µM) in assay [4]; above 25 µg/mL in assay [6]; above 50 µg/mL in [7]. Also, the MIC was 25 µg/mL (≈ 54.3 µM) in [8], above 50 µg/mL in assay [9] and 25 µg/mL (≈ 54.3 µM) in [10]. Moreover, the “antimicrobial activity” value in assay [5] is “reduced the potency drastically”.

With `O=C(O)c1ccc(-n2cc(/C=N/n3cnnc3)c(-c3ccc4ccccc4c3)n2)cc1` [Compound 32], the MIC in assay [1], in assay [2], in assay [3], in assay [4], in assay [6] and in assay [7] was above 50 µg/mL throughout. Also, the MIC in assay [8], in [9] and in [10] was above 50 µg/mL each time. Besides, the “antimicrobial activity” value in assay [5] was “failed to show any remarkable antimicrobial activity”.

In the case of `Cc1ccc(N/N=C/c2cn(-c3ccc(C(=O)O)cc3)nc2-c2ccc3ccccc3c2)cc1` [Compound 11], the MIC in [1] was 25 µg/mL (≈ 56 µM); in assay [2] it was 12.5 µg/mL (≈ 28 µM); in assay [3], 25 µg/mL (≈ 56 µM); in assay [4] it was 6.25 µg/mL (≈ 14 µM); in assay [6] it was 25 µg/mL (≈ 56 µM); in [7], above 50 µg/mL. Besides, the MIC in [8] is 25 µg/mL (≈ 56 µM); in [9], above 50 µg/mL; in assay [10], 25 µg/mL (≈ 56 µM). The “antimicrobial activity” value in assay [5] is recorded as “reduced the potency drastically”.

As to `CN1CCN(/N=C/c2cn(-c3ccc(C(=O)O)cc3)nc2-c2ccc3ccccc3c2)CC1` [Compound 31], the MIC in assay [1], in [2], in [3], in [4], in [6] and in assay [7] was above 50 µg/mL each time. In addition, the MIC in [8], in [9] and in assay [10] was above 50 µg/mL in each case. Also, the “antimicrobial activity” value in assay [5] is “failed to show any remarkable antimicrobial activity”.

Consider `O=C(O)c1ccc(N/N=C/c2cn(-c3ccc(C(=O)O)cc3)nc2-c2ccc3ccccc3c2)cc1` [Compound 28], for which the MIC in assay [1], in [2], in [3], in assay [4], in assay [6] and in assay [7] was above 50 µg/mL in each case. Moreover, the MIC in [8], in assay [9] and in assay [10] was above 50 µg/mL throughout. Also, in [5], the “antimicrobial activity” value is recorded as “eliminated the activity”.

`CN(/N=C/c1cn(-c2ccc(C(=O)O)cc2)nc1-c1ccc2ccccc2c1)c1ccccc1` [Compound 7]: the MIC was above 50 µg/mL in [1]; 1.56 µg/mL (≈ 3.49 µM) in assay [2]; above 50 µg/mL in [3]; 1.56 µg/mL (≈ 3.49 µM) in assay [4]; above 50 µg/mL in assay [6]; above 50 µg/mL in [7]. For the same molecule, the minimal inhibitory concentration (MIC) in [8], in assay [9] and in assay [10] was above 50 µg/mL each time.

`N#Cc1ccc(N/N=C/c2cn(-c3ccc(C(=O)O)cc3)nc2-c2ccc3ccccc3c2)cc1` [Compound 26]: the MIC in assay [1], in assay [2], in assay [3], in assay [4], in assay [6] and in assay [7] was above 50 µg/mL throughout. Moreover, the MIC in assay [8], in assay [9] and in assay [10] was above 50 µg/mL each time. For the same molecule, in assay [5], the “antimicrobial activity” value is recorded as “eliminated the activity”.

These data come from PMC7655718 (The Journal of antibiotics, 2020).
